Source: PubChem (several laboratories)
Sampled rows, rich in hits. Any-hit rate of the full collection: about 2.2%.
NR2E3 ag-1 = activates human NR2E3 receptor; Q9Y5X4; CHO-S Gal4-NCOR/VP16-NR2E3 two-hybrid, luciferase; inhibition of corepressor binding, % at 3.98 µM; hit rate 0.35% among 360,000;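 active = inhibition above the mean of all tested compounds plus 3 SD, cut at about 70% in these data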;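 note: 0% = DMSO with NR2E3 transfected cells and 100% = cells lacking NR2E3 construct; higher means lower luciferase signal from less NR2E3 corepressor binding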
Target sequence (Q9Y5X4 whole entry, looked up, the tested form may be a part): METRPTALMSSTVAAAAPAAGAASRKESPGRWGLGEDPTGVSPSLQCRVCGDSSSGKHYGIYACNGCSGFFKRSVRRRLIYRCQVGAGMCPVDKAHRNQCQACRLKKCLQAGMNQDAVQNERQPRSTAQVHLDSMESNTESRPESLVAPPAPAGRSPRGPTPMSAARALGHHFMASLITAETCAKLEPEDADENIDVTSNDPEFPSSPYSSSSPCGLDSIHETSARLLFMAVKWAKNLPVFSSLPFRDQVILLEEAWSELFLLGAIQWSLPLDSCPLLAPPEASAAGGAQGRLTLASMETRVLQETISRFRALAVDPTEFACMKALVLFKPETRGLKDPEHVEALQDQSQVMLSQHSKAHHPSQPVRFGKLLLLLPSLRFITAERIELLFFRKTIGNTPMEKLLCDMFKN
HIV Env fusion = blocks HIV Env-driven cell-cell fusion | HeLa-JRFL Env/CEM21 cell fusion, luciferase | inhibition, % at 12.3 µM | hit rate 1.1% among 360,000;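 active = mean replicate inhibition score of at least 50 and every replicate individually at or above 50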;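 note: 0% = plate neutral controls and 100% = maraviroc near 300 nM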
GalR3 antagonist = antagonists of human GalR3 | O60755 | hit rate 0.44% among 360,000 | inhibition, % at 3 µM | HEK293 GalR3-CNG cAMP membrane potential fluorescence; galR3 body fused to GalR1 C-terminus;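 active = inhibition above the screen-wide average plus 3 SD, cut at about 13% in these data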;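 note: forskolin and galanin both at EC90 stimulate the cells; cAMP rise reported by CNG channel membrane potential dye signal; 0% = forskolin plus galanin with DMSO and 100% = forskolin alone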
Target sequence (O60755 1-299 limits assumed): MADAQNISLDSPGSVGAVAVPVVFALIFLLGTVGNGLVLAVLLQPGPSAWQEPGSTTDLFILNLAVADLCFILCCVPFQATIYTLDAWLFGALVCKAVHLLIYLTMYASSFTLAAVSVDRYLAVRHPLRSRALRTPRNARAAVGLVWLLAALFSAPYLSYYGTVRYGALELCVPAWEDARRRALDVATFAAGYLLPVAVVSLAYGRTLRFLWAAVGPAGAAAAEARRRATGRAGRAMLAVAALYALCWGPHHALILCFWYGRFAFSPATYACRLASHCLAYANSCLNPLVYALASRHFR
GAA850 FXN act = frataxin GAA850 promoter activation; HEK293 lucGAA850 FXN promoter luciferase reporter, 24 h; percent of 10 µM SAHA response; activation, % at 6 µM; hit rate 0.56% among 360,000;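 active = activation above the average of all compounds screened plus 3 SD, cutoff fixed separately per campaign, cut at about 7.5% in these data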;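 note: 0% = DMSO wells and 100% = 10 µM SAHA wells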
NR2E3 ag-2 = NR2E3 (human) agonism; Q9Y5X4; GST-NR2E3/biotin-RetCOR TR-FRET, 1536-well; inhibition of corepressor binding, % at 4.78 µM; hit rate 0.12% among 320,000;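 active = percent inhibition above the cutoff of mean plus 3 SD of all tested compounds, set per screening campaign, cut at about 20% in these data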;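 note: 0% = DMSO wells and 100% = biotin wells as full block of FRET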
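System: GST-tagged NR2E3 plus biotinylated RetCOR corepressor; Amount: 1.35 nM GST-tagged NR2E3 final; Dosing: single nominal compound dose of 4.8 µM; Schedule: 5 h incubation at 4 °C; Technique: TR-FRET with europium anti-GST and streptavidin-D2, 340 nm excitation; Controls: biotin wells as high control, 0.6% DMSO wells as low control.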
V-ATPase pHluor = yeast V-ATPase proton transport regulation by pHLuorin; S. cerevisiae, pHLuorin cytosolic pH fluorescence; response, % at 10 µM; hit rate 0.37% among 350,000; in the data active = response mostly above about 7.3%, no sharp cut-off; inactive = mostly below about 5.4%; note: actives read high
NR2E3 ag confirm = confirmation of human NR2E3 agonists | hit rate 51% among 2,300 | shares compounds with NR2E3 ag-1 | CHO-S mammalian two-hybrid NR2E3-NCOR, luciferase luminescence | inhibition, % at 3.98 µM;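 active = average inhibition above a cutoff equal to the mean inhibition of all tested compounds plus one SD, cut at about 70% in these data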;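 note: 0% = DMSO in NR2E3 cells and 100% = DMSO in cells lacking NR2E3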
GAL4-VP16 luc = counter-screen for NR2E3 agonists: GAL4-VP16 reporter inhibitors | shares compounds with NR2E3 ag-1 | CHO-S GAL4-VP16 luciferase reporter, luminescence | inhibition, % at 3.98 µM | hit rate 29% among 2,300 | AID 624379;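 active = mean inhibition above a cutoff equal to the average over all tested compounds plus one standard deviation, cut at about 70% in these data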;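 note: luciferase from a UAS reporter driven by GAL4-VP16 transactivation; 0% = DMSO with VP16-transfected cells and 100% = DMSO with cells lacking VP16; higher means less reporter light so more repression of VP16 activity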
GalR3 conf = GalR3 (human) antagonism, confirmation | shares compounds with GalR3 antagonist | HEK293 GalR3 CNG cAMP biosensor, membrane potential fluorescence; galR3 fused to GalR1 carboxy tail; challenged with forskolin and galanin at EC90 | inhibition, % at 3 µM | hit rate 59% among 1,600 | AID 652245;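 active = inhibition above the primary screen's cutoff, the mean inhibition of all screened compounds plus 3 SD, cut at about 13% in these data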;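 note: 0% = forskolin plus galanin and 100% = forskolin alone with DMSO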
HEK-CNG parental = parental cell agonism counter-screen for GalR3 antagonists; HEK293-CNG parental cells, cAMP membrane potential fluorescence; normalised: DMSO wells 0%, forskolin wells 100%; activation, % at 3 µM; AID 652268; hit rate 10% among 1,600; shares compounds with GalR3 antagonist; in the data active = activation above about 1.3%
An asterisk follows results filed as active; [ ] = remark or other dose.

BrC(=C\c1ccccc1)/C=N/n1cnnc1 was read as NR2E3 ag-1 52, HIV Env fusion -181, GalR3 antagonist 1, GAA850 FXN act -1, V-ATPase pHluor 0, NR2E3 ag confirm 27 and GAL4-VP16 luc 28.
Cc1nnsc1C(=O)NC1CCCc2c1cnn2-c1ccc(C(C)(C)C)cc1 (stereo not given) was read as NR2E3 ag-1 93*, HIV Env fusion 49, GalR3 antagonist 108*, GAA850 FXN act -6, NR2E3 ag-2 0, V-ATPase pHluor 1, NR2E3 ag confirm 78*, GAL4-VP16 luc 75*, GalR3 conf 111* and HEK-CNG parental 0.
Screening Cc1cc(C)c(CN2CCN(C(=O)Cn3cnc4c(OCc5ccccc5)ncnc43)CC2)c(C)c1 returned NR2E3 ag-1 71*, HIV Env fusion 24, GalR3 antagonist 98*, GAA850 FXN act -4, V-ATPase pHluor 4, NR2E3 ag confirm 67, GAL4-VP16 luc 56, GalR3 conf 106* and HEK-CNG parental -1.
For Cc1ccc(S(=O)(=O)N2CCOCC2)cc1C(=O)Nc1ccc(N2CCCCCC2)cc1 the results were NR2E3 ag-1 69, GalR3 antagonist -2, GAA850 FXN act -2, V-ATPase pHluor 3, NR2E3 ag confirm 50 and GAL4-VP16 luc 47.
Screening CCN1/C(=C/c2sc(-c3ccccc3C)c[n+]2C)Sc2ccccc21 returned NR2E3 ag-1 90*, HIV Env fusion 15, GalR3 antagonist 51*, GAA850 FXN act -11, V-ATPase pHluor -4, NR2E3 ag confirm 99*, GAL4-VP16 luc 85*, GalR3 conf 72* and HEK-CNG parental 2.2*.
Screening COc1ccc(CCNc2c(C)c(C)nc3ncnn23)cc1 returned NR2E3 ag-1 93*, GalR3 antagonist 90*, GAA850 FXN act -7, NR2E3 ag-2 1, V-ATPase pHluor 6, NR2E3 ag confirm 94*, GAL4-VP16 luc 75*, GalR3 conf 90* and HEK-CNG parental 0.
CC(=O)Nc1ccc(Nc2nc(-c3cc4ccccc4oc3=O)cs2)cc1 was read as NR2E3 ag-1 -47, HIV Env fusion -82, GalR3 antagonist -4, GAA850 FXN act 1 and V-ATPase pHluor 7.
Screening Cc1cc(C(=O)N/N=C/c2ccccn2)n[nH]1 returned NR2E3 ag-1 -38, HIV Env fusion 1, GalR3 antagonist -2, GAA850 FXN act 2, NR2E3 ag-2 4 and V-ATPase pHluor -2.
For Cc1ccc(NC(=O)COc2ccc(N(C)C(=O)C(C)(C)C)cc2)cc1S(=O)(=O)N1CCCCC1 the results were NR2E3 ag-1 63, HIV Env fusion 26, GalR3 antagonist 93*, GAA850 FXN act -3, V-ATPase pHluor -1, NR2E3 ag confirm 0, GAL4-VP16 luc 44, GalR3 conf 105* and HEK-CNG parental -1.
`Cc1ccc(-c2csc(N3C(=N)SCC3=O)n2)cc1` gave HIV Env fusion -53, GalR3 antagonist -3 and NR2E3 ag-2 -1.
O=C(CCN1CCCCC1)N[C@H]1CC[C@@H](CCNS(=O)(=O)c2ccccc2)O[C@@H]1CO was read as HIV Env fusion 5[16.7 µM].
Screening CCCc1ccc(S(=O)(=O)N2CCN(C(C)C(=O)NCc3ccc(OC)cc3)CC2)cc1 (stereo not given) returned NR2E3 ag-1 49, GalR3 antagonist -8, GAA850 FXN act -2, NR2E3 ag-2 1, V-ATPase pHluor 0, NR2E3 ag confirm 27 and GAL4-VP16 luc 32.
`Cc1nc2ccccc2n1Cc1ccc(Br)cc1` gave NR2E3 ag-1 84*, HIV Env fusion -18, GalR3 antagonist 83*, GAA850 FXN act -2, NR2E3 ag-2 4, V-ATPase pHluor -1, NR2E3 ag confirm 94*, GAL4-VP16 luc 85*, GalR3 conf 108* and HEK-CNG parental 0.
Screening Cc1cccc(C)c1NC(=O)CSc1nc(-c2ccco2)cc(C(F)(F)F)n1 returned NR2E3 ag-1 -9, GalR3 antagonist -1, GAA850 FXN act -4, NR2E3 ag-2 5 and V-ATPase pHluor -1.
NC(=O)c1ccc(N2CCN(S(=O)(=O)c3cccs3)CC2)c([N+](=O)[O-])c1 was read as NR2E3 ag-1 82*, HIV Env fusion 8, GalR3 antagonist 101*, GAA850 FXN act 0, V-ATPase pHluor -2, NR2E3 ag confirm 95*, GAL4-VP16 luc 78*, GalR3 conf 102* and HEK-CNG parental -1.
Cc1[nH]n(-c2ccccc2)c(=O)c1N=Nc1ccc(C(=O)O)cc1 was read as NR2E3 ag-1 -6, HIV Env fusion 14, GalR3 antagonist -11, GAA850 FXN act 3, NR2E3 ag-2 3 and V-ATPase pHluor -1.
For CC(=O)OC[C@]12CC[C@H]3[C@@](C)(CC[C@H]4C(C)(C)CCC[C@]34C)[C@@H]1CC(C1=CC(=O)OC1O)O2 (stereo not given in full) the results were NR2E3 ag-1 102*, GalR3 antagonist 30*, GAA850 FXN act -15, NR2E3 ag confirm 100*, GAL4-VP16 luc 100*, GalR3 conf 44* and HEK-CNG parental 1.8*.
`Cc1noc(C)c1S(=O)(=O)Nc1ccc2c(c1)C(=O)N([C@H](C)CO)C[C@@H](C)[C@@H](CN(C)S(=O)(=O)c1ccc(Cl)cc1)OCCCC[C@H](C)O2` gave HIV Env fusion -45[16.7 µM].
Screening S=C(NCCc1ccccc1)Nc1cccc2cnccc12 returned NR2E3 ag-1 74*, HIV Env fusion 19, GalR3 antagonist 33*, GAA850 FXN act -1, NR2E3 ag-2 1, V-ATPase pHluor -6, NR2E3 ag confirm 91*, GAL4-VP16 luc 79*, GalR3 conf 103* and HEK-CNG parental 0.
Screening COc1ccc(CCNc2ccc(N3C(=O)CC(C)C3=O)cc2[N+](=O)[O-])cc1OC (stereo not given) returned NR2E3 ag-1 75*, HIV Env fusion 68*, GalR3 antagonist 59*, GAA850 FXN act -2, NR2E3 ag-2 2, V-ATPase pHluor -7, NR2E3 ag confirm 57, GAL4-VP16 luc 73*, GalR3 conf 104* and HEK-CNG parental -1.
CN1CCN(c2ccc(Cl)cc2NC(=O)c2ccc(S(=O)(=O)N(C)C)cc2)CC1 was read as NR2E3 ag-1 12, HIV Env fusion -58, GalR3 antagonist 1, GAA850 FXN act 1, NR2E3 ag-2 4 and V-ATPase pHluor 1.
